Source: PubChem BioAssay
Shown are actives, neighbours in structure and some others; about 3.6% of the full set was active somewhere.
Yeast growth inh – reduces growth of yeast BB579 in restrictive medium; S. cerevisiae BB579 growth, OD615, 48 h; inhibition, % at 10 µM; 140,000 tested, 0.51% active; AID 804;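 active = inhibition above a set limit, 3 SD over the mean compound inhibition, cut at about 44% in these data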
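System: Saccharomyces cerevisiae DeaD strain BB579, replicative lifespan model yeast | Buffer or medium: Restrictive glucose-based CSMM-D medium | Times: 4 h preincubation and 48 h exposure at 30 °C | Detection: OD615 turbidity measurement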
Measles CPE – protection of cells from measles virus; Measles virus-infected cells, CPE protection, absorbance; AID 841; 140,000 tested, 1.5% active; protection (pct of control), % at 4 µM; in the data active = protection mostly above about 24%, no sharp cut-off; inactive = mostly below about 26%
Phagocytosis inh – inhibitors of macrophage phagocytosis; 110,000 tested, 0.07% active; inhibition, % at 5 µM; J774A.1 macrophage IgG-bead phagocytosis, imaging;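 active = inhibition above the mean of the plate negative controls plus 5 SD, cut at about 13% in these data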;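 note: phagocytic index as fraction of beads internalized from green versus red external bead signal; plate controls were DMSO negative control for no effect and cytochalasin-D positive control for full effect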
RAM network inh – yeast RAM network inhibition; inhibition, % at 50 µM; AID 868; S. cerevisiae dse1pr::URA3 reporter, 5-FOA growth OD615, 2 d; analog-sensitive cbk1-as2 kinase mutant strain; 190,000 tested, 1.8% active;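 active = inhibition above a set limit, 3 SD over mean compound inhibition, cut at about 8.4% in these data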;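 note: 0% = DMSO-only wells with no growth and 100% = 10 µM 1-NA-PP1 full growth; inhibition rescues growth on 5-FOA so higher OD means more RAM inhibition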
Yeast life ext – extends the lifespan of yeast; S. cerevisiae growth with nicotinamide, OD615; deaD strain in restrictive glucose medium; inhibition of the nicotinamide effect, % at 10 µM; 130,000 tested, 0.68% active;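 active = inhibition above a set limit, placed 3 SD over the median of all compounds, cut at about 26% in these data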;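 note: 0% = nicotinamide-treated wells and 100% = cells grown without nicotinamide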
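Test system – modified budding yeast, DeaD strain · Compound – single dose 10 µM compound, 0.25% DMSO · Times – culture preincubation 4 h, compound exposure 48 h, both 30 °C · Detection – optical density (absorbance) at 615 nm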
* hit, by the source's call.

Oc1c(Br)cc(Br)cc1Oc1ccc(Br)cc1Br was read as Yeast growth inh 83*, Measles CPE 17, RAM network inh 7 and Yeast life ext -5.
For Nc1cc(Cl)c2nonc2c1[N+](=O)[O-] the results were Yeast growth inh -14, Measles CPE 1, Phagocytosis inh 3, RAM network inh 0 and Yeast life ext 37*.
For COc1cc2c(cc1C=O)OCO2 the results were Yeast growth inh -19, Measles CPE 35*, RAM network inh 0 and Yeast life ext -2.
For O=c1cccc2n1CC1CC2CN(Cc2cccc(Cl)c2Cl)C1 (configuration not stated) the results were Yeast growth inh -17, Measles CPE 43*, Phagocytosis inh 0, RAM network inh 1 and Yeast life ext -5.
For COCCOC(=O)C1=C(N)Oc2c(c(=O)oc3ccccc23)[C@@]12C(=O)Nc1ccccc12 the results were Yeast growth inh -42, Measles CPE 12, Phagocytosis inh 1, RAM network inh 1 and Yeast life ext -11.
Screening CC(=NCC1CCCO1)c1c(O)n(-c2ccc(C)cc2)c(=O)[nH]c1=O (configuration not stated) returned Yeast growth inh 16, Measles CPE 10, Phagocytosis inh -2, RAM network inh 1 and Yeast life ext -2.
Screening Cc1c(N=Nc2c(O)[nH]c(=S)[nH]c2=O)c(=O)n(-c2ccccc2)n1C returned Yeast growth inh -4, Measles CPE 4, Phagocytosis inh -8, RAM network inh 0 and Yeast life ext -3.
`COc1ccc([N+](=O)[O-])cc1N=Cc1c(O)n(CCc2ccccc2)c(=O)n(C(C)C)c1=O` gave Yeast growth inh -36, Measles CPE 22, Phagocytosis inh -2, RAM network inh 11* and Yeast life ext -2.
`FC(F)(F)c1cccc(-n2nnnc2C2(N3CCOCC3)CCCCC2)c1` gave Yeast growth inh -21, Measles CPE 5, Phagocytosis inh 2, RAM network inh 2 and Yeast life ext -23.
CC(C)NC(C)C(=O)C12CC3CC(CC(C3)C1)C2 (configuration not stated) was read as Yeast growth inh -13, Measles CPE 21, Phagocytosis inh 0, RAM network inh 0 and Yeast life ext -1.
For O=C(Nc1ccc(F)cc1F)c1cccnc1Oc1cccc(C(F)(F)F)c1 the results were Yeast growth inh -43, Measles CPE 5, RAM network inh 7 and Yeast life ext 36*.
CN(C)C(=O)Oc1ccnc2cc(Cl)ccc12 was read as RAM network inh 0.
O=C1NC(=O)N(c2ccccc2)C(=O)/C1=C/c1ccc(Sc2ccccc2)o1 was read as Yeast growth inh 12, Measles CPE 6, RAM network inh 8 and Yeast life ext 32*.
`C=CCN1C(=O)/C(=C/c2cccs2)C(=O)NC1=S` gave Yeast growth inh 75*, Measles CPE 5, Phagocytosis inh 0, RAM network inh 0 and Yeast life ext -8.
`Cc1ccccc1OCCCn1cc(C(=O)C(=O)N2CCOCC2)c2ccccc21` gave RAM network inh 3.
`CCn1nc(/C=C/c2ccccc2)nc2c(=O)n(C)c(=O)nc1-2` gave RAM network inh -2.
CCOC(=O)[C@@]1(C#N)[C@@H]2C=CC(C(N)=O)=CN2[C@@H](C(N)=O)[C@@H]1c1cccc(Cl)c1 was read as Yeast growth inh -42, Measles CPE 47*, Phagocytosis inh 0, RAM network inh 0 and Yeast life ext -18.
`O=C(NCC(c1cccnc1)N1CCN(c2ccc(F)cc2)CC1)Oc1ccccc1` (configuration not stated) gave Yeast growth inh -32, Measles CPE 8 and RAM network inh -1.
For CC(C)c1ccc(N2C(=O)NC(=O)/C(=C\C=C\c3ccco3)C2=O)cc1 the results were RAM network inh 6.
`COc1ccc(C2C(C(=O)N3CCC4(CC3)OCCO4)CC(=O)N2c2ccc(OC)cc2)cc1` (configuration not stated) gave Yeast growth inh 6, Measles CPE 25, Phagocytosis inh 0, RAM network inh -1 and Yeast life ext -3.
`O=C(Cc1ccc(Br)cc1)N1CCN(Cc2ccccc2)CC1` gave Yeast growth inh -88, Measles CPE 86*, Phagocytosis inh 5, RAM network inh 1 and Yeast life ext 7.
Screening O=P(Nc1ccccc1)(Nc1ccccc1)Oc1ccc(Cl)cc1 returned Yeast growth inh 6, Measles CPE 4, Phagocytosis inh -2, RAM network inh 5 and Yeast life ext -4.
Screening COc1ccc(CC[n+]2cc(/N=C(\C)[O-])on2)cc1OC returned Yeast growth inh -46, Measles CPE 35*, RAM network inh 1 and Yeast life ext -4.
`C[N+]1(CC(COCc2ccccc2)OC(=O)Cc2ccccc2)CCOCC1` (configuration not stated) gave Yeast growth inh -54, Measles CPE 15, Phagocytosis inh -1, RAM network inh 1 and Yeast life ext 2.
For Fc1ccc(Cn2nnnc2C(c2ccc(Cl)cc2)N2CC=C(c3ccc(F)cc3)CC2)cc1 (configuration not stated) the results were Yeast growth inh -5, Measles CPE 41*, Phagocytosis inh -2, RAM network inh 10* and Yeast life ext 1.
Screening COc1cc(/C=C/[N+](=O)[O-])ccc1O returned Yeast growth inh 25, Measles CPE 4, RAM network inh -1 and Yeast life ext 35*.
Screening CCN1C(=O)C(=C/C=C/c2ccco2)C(=O)N(CC)C1=S returned Yeast growth inh -30, Measles CPE 2, Phagocytosis inh -8, RAM network inh 4 and Yeast life ext 34*.
CN1C(=O)N(C)C(=O)C2(Cc3c(nc4ccccn4c3=O)N3CCc4ccccc4C32)C1=O (configuration not stated) was read as Yeast growth inh -61, Measles CPE 40*, Phagocytosis inh 0, RAM network inh 2 and Yeast life ext 1.
CCOC(=O)[C@@]1(C#N)C(c2ccc(Cl)c(Cl)c2)[C@H](C(N)=O)N2C=C(C(C)=O)C=C[C@H]21 (some centres not stated) was read as Yeast growth inh -32, Measles CPE 13, Phagocytosis inh 0, RAM network inh 1 and Yeast life ext 4.
O=P(NS(=O)(=O)c1ccccc1)(Oc1ccccc1)Oc1ccccc1 was read as Yeast growth inh -35, Measles CPE 6, Phagocytosis inh -2, RAM network inh 1 and Yeast life ext -2.
Screening CC(C)COP(=O)(OCC(C)C)C(O)c1cccnc1 (configuration not stated) returned Yeast growth inh -5, Measles CPE 16, Phagocytosis inh -4, RAM network inh 1 and Yeast life ext 1.
For Cc1ccc(-c2nc3ccc(Cl)cc3n2OC(=O)N(C)C)cc1 the results were Yeast growth inh -44, Measles CPE 21, Phagocytosis inh -1, RAM network inh 4 and Yeast life ext 92*.
`CP(C)(=O)CCC(=O)O` gave Yeast growth inh -20, Measles CPE 38*, Phagocytosis inh -1, RAM network inh 2 and Yeast life ext 36.
